Measurements published in ChEMBL document CHEMBL3994577, “New amphiphilic neamine conjugates bearing a metal binding motif active against MDR E. aerogenes Gram-negative bacteria” (2017).
≈ marks a conversion by molar mass, not a printed value. Calls of active or inactive are those of the source. The rule behind the calls is not given here. Bridge positions count the residues as written; N and C are the ends. Square brackets hold non-standard residues; d marks the D form. Peptide text beside a SMILES is read from it. * marks the point of attachment. βNA = c1ccc2cc(N*)ccc2c1; Dab = NCC[C@H](N)C(=O)O

Columns and labels:
[1] = system: Escherichia coli; experiment: Antibacterial activity against wild type Escherichia coli AG100 after 18 hrs by broth dilution method; type: functional; details: AG100, 18 h
Method in brief: (§1)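 Broth microdilution MIC in MH broth with two-fold serial dilutions of compounds from DMSO solutions (final DMSO ≤ 0.5%). Inoculum was 2x10⁵ cfu per 200 µL, incubated 18 h at 37°C. MIC was the lowest concentration with no visible growth, given as the mean of at least three independent experiments, in µM. AG100A was grown with kanamycin (50 µg.mL^-1).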

[2] = system: Klebsiella aerogenes; experiment: Antibacterial activity against multidrug resistant Enterobacter aerogenes EA289 over-expressing AcrAB-TolC after 18 hrs by broth dilution method; type: functional; details: EA289, 18 h
Method in brief: (§2)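 Broth microdilution in MH broth. Inoculum 2x10⁵ cfu per well, with two-fold serial dilutions of compound from DMSO stocks (final DMSO ≤0.5%). MIC is the lowest concentration with no visible growth after 18 h at 37°C. Values are means of at least three independent experiments, in µM. Strains grown at 37°C; EA298 kept with kanamycin 50 µg.mL^-1.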

[3] = system: Klebsiella aerogenes; experiment: Antibacterial activity against Enterobacter aerogenes EA298 TolC deficient after 18 hrs by broth dilution method; details: EA298, 18 h
[4] = system: Escherichia coli; experiment: Antibacterial activity against AcrAB deficient Escherichia coli AG100A after 18 hrs by broth dilution method; type: functional; method in brief: as §1
[5] = system: Klebsiella aerogenes; experiment: Antibacterial activity against multidrug resistant Enterobacter aerogenes EA289 over-expressing AcrAB-TolC after 18 hrs in presence of polymyxin B nonapeptide by broth dilution method; type: functional; details: EA289, 18 h; method in brief: as §2
[6] = system: Klebsiella aerogenes; experiment: Decrease in 1,2'-DiNaphtylAmine efflux in multidrug resistant Enterobacter aerogenes EA289 over-expressing AcrAB-TolC at 8 to 16 uM after 18 hrs measured every 4 sec for 6 mins in presence of glucose by fluorescence assay; type: functional
Method in brief: (§3)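 EA289 grown 24 h at 37°C, washed and resuspended in PPB at OD600 0.25. Cells loaded with 1,2'-DNA 32 µM plus CCCP 5 µM for 18 h at 37°C in the dark, washed, then mixed with compound (final 0.5–128 µM) at 37°C. Fluorescence (ex 370/em 420 nm) read every 4 s for 6 min. Glucose added at cycle 20 (~100 s) to start efflux.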

[7] = system: Escherichia coli; experiment: Antibacterial activity against wild type Escherichia coli AG100 after 18 hrs in presence of polymyxin B nonapeptide by broth dilution method; type: functional; details: AG100, 18 h
[8] = system: Klebsiella aerogenes; experiment: Induction of membrane permeability in multidrug resistant Enterobacter aerogenes EA289 over-expressing AcrAB-TolC assessed as increase in nitrocefin hydrolysis measured for 1 hr in presence of CCCP; type: functional
Method in brief: (§4)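 EA289 grown to exponential phase (OD600 0.5), washed in PPB (K₂HPO₄ 20 mM, MgCl₂ 1 mM, pH 7), adjusted to OD 0.375. Cells mixed with two-fold dilutions of compound (final 2–64 µM) plus CCCP 3.3 µM at 37°C. Nitrocefin added at t=0; OD490 followed for 1 h. Duplicate or triplicate.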

[9] = system: Escherichia coli; experiment: Antibacterial activity against AcrAB deficient Escherichia coli AG100A after 18 hrs in presence of polymyxin B nonapeptide by broth dilution method; type: functional
[10] = system: Klebsiella aerogenes; experiment: Antibacterial activity against Enterobacter aerogenes EA298 TolC deficient after 18 hrs in presence of polymyxin B nonapeptide by broth dilution method; details: EA298, 18 h
[11] = system: Klebsiella aerogenes; experiment: Induction of membrane permeability in multidrug resistant Enterobacter aerogenes EA289 over-expressing AcrAB-TolC assessed as nitrocefin hydrolysis at 64 uM after 1 hr in presence of CCCP relative to control; type: functional; design: scale not given: the % may be the effect or the level left; method in brief: as §4
[12] = system: Klebsiella aerogenes; experiment: Induction of membrane permeability in multidrug resistant Enterobacter aerogenes EA289 over-expressing AcrAB-TolC assessed as nitrocefin hydrolysis at 32 uM after 50 mins in presence of CCCP relative to control; type: functional; design: scale not given: the % may be the effect or the level left; method in brief: as §4
[13] = Binding affinity to Zn2+ in Muller-Hinton broth at 50 uM by ESI-MS analysis
Method in brief: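 Free ligand incubated in Mueller Hinton broth, the medium used for the antibacterial assays, then analysed by positive-ion ESI mass spectrometry for metal-bound species. […] Preformed Zn(II) and Cu(II) complexes were incubated in MH under the same conditions to check their stability.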

[14] = system: Klebsiella aerogenes; experiment: Decrease in 1,2'-DiNaphtylAmine efflux in multidrug resistant Enterobacter aerogenes EA289 over-expressing AcrAB-TolC at 32 uM after 18 hrs measured every 4 sec for 6 mins in presence of glucose by fluorescence assay; type: functional; method in brief: as §3
[15] = system: Klebsiella aerogenes; experiment: Induction of membrane permeability in multidrug resistant Enterobacter aerogenes EA289 over-expressing AcrAB-TolC assessed as nitrocefin hydrolysis at 3 uM up to 20 mins in presence of CCCP relative to control; type: functional; method in brief: as §4
[16] = system: Klebsiella aerogenes; experiment: Decrease in 1,2'-DiNaphtylAmine efflux in multidrug resistant Enterobacter aerogenes EA289 over-expressing AcrAB-TolC up to 32 uM after 18 hrs measured every 4 sec for 6 mins in presence of glucose by fluorescence assay; type: functional; method in brief: as §3
[17] = system: Klebsiella aerogenes; experiment: Induction of membrane permeability in multidrug resistant Enterobacter aerogenes EA289 over-expressing AcrAB-TolC assessed as nitrocefin hydrolysis at 0.75 to 48 uM after 1 hr in presence of CCCP; type: functional
[18] = system: Klebsiella aerogenes; experiment: Decrease in 1,2'-DiNaphtylAmine efflux in multidrug resistant Enterobacter aerogenes EA289 over-expressing AcrAB-TolC up to 128 uM after 18 hrs measured every 4 sec for 6 mins in presence of glucose by fluorescence assay

Compound | MIC [1] [µM] | MIC [2] [µM] | MIC [3] [µM] | MIC [4] [µM] | MIC [5] [µM] | MIC [7] [µM] | Activity [8] | MIC [9] [µM] | MIC [10] [µM] | also measured
O=C(O)c1cn(C2CC2)c2cc(N3CCNCC3)c(F)cc2c1=O [CIPROFLOXACIN] | 0.125 (≈ 0.0414 µg/mL) | 64 (≈ 21.2 µg/mL) | 8 (≈ 2.65 µg/mL) | 0.03 (≈ 0.00994 µg/mL) |  |  |  |  |  | 
O=C(N[C@H](CO)[C@H](O)c1ccc([N+](=O)[O-])cc1)C(Cl)Cl [CHLORAMPHENICOL] | 8 (≈ 2.59 µg/mL) | > 128 | 32 (≈ 10.3 µg/mL) | 1 (≈ 0.323 µg/mL) |  |  |  |  |  | 
CC(C)(O/N=C(\C(=O)N[C@@H]1C(=O)N2C(C(=O)[O-])=C(C[n+]3ccccc3)CS[C@H]12)c1csc(N)n1)C(=O)O [CEFTAZIDIME] | 0.5 (≈ 0.273 µg/mL) | > 128 | > 128 | 0.25 (≈ 0.137 µg/mL) |  |  |  |  |  | 
NC[C@H]1O[C@H](O[C@H]2[C@H](OCCCCCCNC(=O)CCCCN(Cc3ccccn3)Cc3ccccn3)[C@@H](OCc3ccc4ccccc4c3)[C@H](N)C[C@@H]2N)[C@H](N)[C@@H](OCc2ccc3ccccc3c2)[C@@H]1OCc1ccc2ccccc2c1 | 8 to 16 (≈ 8.99 to 18 µg/mL) | 16 (≈ 18 µg/mL) | 8 (≈ 8.99 µg/mL) | 8 to 16 (≈ 8.99 to 18 µg/mL) | 8 | 4 | Dose-dependent effect | 2 to 4 | 4 to 8 | Activity [6]: Active; Activity [11]: 60%
NCCCCCCO[C@@H]1[C@@H](OCc2ccc3ccccc3c2)[C@H](N)C[C@H](N)[C@H]1O[C@H]1O[C@H](CN)[C@@H](OCc2ccc3ccccc3c2)[C@H](OCc2ccc3ccccc3c2)[C@H]1N | 8 (≈ 6.74 µg/mL) | 16 (≈ 13.5 µg/mL) | 4 (≈ 3.37 µg/mL) | 8 (≈ 6.74 µg/mL) | 16 to 32 | 8 | Dose-dependent effect | 4 | 4 to 8 | 
NC[C@H]1O[C@H](O[C@H]2[C@H](OCCCCCCNC(=O)CCCC(=O)Nc3cccc(CN(Cc4ccccn4)Cc4ccccn4)n3)[C@@H](OCc3ccc4ccccc4c3)[C@H](N)C[C@@H]2N)[C@H](N)[C@@H](OCc2ccc3ccccc3c2)[C@@H]1OCc1ccc2ccccc2c1 | 2 to 4 (≈ 2.49 to 4.97 µg/mL) | 4 (≈ 4.97 µg/mL) | 2 to 8 (≈ 2.49 to 9.95 µg/mL) | 2 (≈ 2.49 µg/mL) | 4 to 8 | 2 to 4 | Dose-dependent effect | 2 | 2 | Activity [6]: Active; Activity [12]: 90%; Activity [13]: Active
NC[C@H]1O[C@H](O[C@H]2[C@H](OCCCCCCNC(=O)CCCC(=O)Nc3cccc(CN(Cc4ccccc4)Cc4ccccc4)c3)[C@@H](OCc3ccc4ccccc4c3)[C@H](N)C[C@@H]2N)[C@H](N)[C@@H](OCc2ccc3ccccc3c2)[C@@H]1OCc1ccc2ccccc2c1 | 128 (≈ 159 µg/mL) | 128 (≈ 159 µg/mL) | 64 to 128 (≈ 79.4 to 159 µg/mL) | 32 to 128 (≈ 39.7 to 159 µg/mL) | 128 | 32 to 64 | Dose-dependent effect | 32 | 32 to 64 | Activity [14]: Active; Activity [11]: 20%
POLYMYXIN B |  |  |  |  |  |  |  |  |  | Activity [15]: Active
NC[C@H]1O[C@H](O[C@H]2[C@H](OCCCCCCNC(=O)CCCC(=O)N3CCCNCCNCCCNCC3)[C@@H](OCc3ccc4ccccc4c3)[C@H](N)C[C@@H]2N)[C@H](N)[C@@H](OCc2ccc3ccccc3c2)[C@@H]1OCc1ccc2ccccc2c1 | 4 (≈ 4.55 µg/mL) | 4 to 16 (≈ 4.55 to 18.2 µg/mL) | 2 to 4 (≈ 2.28 to 4.55 µg/mL) | 2 (≈ 2.28 µg/mL) | 8 | 2 | Dose-dependent effect | 1 to 2 | 2 | Activity [6]: Active
NC[C@H]1O[C@H](O[C@H]2[C@H](O)[C@@H](O)[C@H](N)C[C@@H]2N)[C@H](N)[C@@H](O)[C@@H]1O [NEAMINE] | 16 to 32 (≈ 5.16 to 10.3 µg/mL) | 32 (≈ 10.3 µg/mL) | > 128 | 128 (≈ 41.3 µg/mL) | 16 | 8 |  | 128 | > 128 | 
N#CC(C#N)=NNc1cccc(Cl)c1 |  |  |  |  |  |  |  |  |  | Activity [16]: Active
CN1CCN(c2c(F)cc3c(=O)c(C(=O)O)cn(CCF)c3c2F)CC1 [FLEROXACIN] | 0.5 (≈ 0.185 µg/mL) | > 128 | 16 (≈ 5.91 µg/mL) | 0.125 (≈ 0.0462 µg/mL) |  |  |  |  |  | 
[N-]=[N+]=NCCCCCCO[C@@H]1[C@@H](OCc2ccc3ccccc3c2)[C@H](N)C[C@H](N)[C@H]1O[C@H]1O[C@H](CN)[C@@H](OCc2ccc3ccccc3c2)[C@H](OCc2ccc3ccccc3c2)[C@H]1N | 32 (≈ 27.8 µg/mL) | 16 (≈ 13.9 µg/mL) | 16 (≈ 13.9 µg/mL) | 32 (≈ 27.8 µg/mL) | 8 to 32 | 32 |  | 16 | 32 | 
CC(C)C[C@@H]1NC(=O)[C@@H](Cc2ccccc2)NC(=O)[C@H](CCN)NC(=O)[C@@H](NC(=O)[C@H](CCN)NC(=O)[C@@H](N)[C@@H](C)O)CCNC(=O)[C@H]([C@@H](C)O)NC(=O)[C@H](CCN)NC(=O)[C@H](CCN)NC1=O (H-T[Dab][Dab][Dab][dF]L[Dab][Dab]T; lactam 3-C) |  |  |  |  |  |  |  |  |  | Activity [17]: inactive
N=C(N)NCCC[C@H](NC(=O)[C@@H](N)Cc1ccccc1)C(=O)Nc1ccc2ccccc2c1 (H-Phe-Arg-βNA) |  |  |  |  |  |  |  |  |  | Activity [18]: inactive
